Measurements: article PMC4561049 (Drugs in R&D, 2015)

What was measured:
[1] = tested on: patients with moderate-to-severe COPD; experiment: Relationship between systemic exposure; format: in vivo, human; conditions: 0 to 4 h, day 1 and day 28; 100-800 μg once daily, 100-400 μg twice daily
Summary of the method: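 Individual observed plasma Cmax was plotted against maximum glucose, heart rate, QTcF (Fridericia correction) and potassium over 0–4 h on day 1 and day 28. Relationships were explored graphically only. Placebo Cmax was set to 0 pg/mL, and below-LLOQ values were plotted as 12.5 pg/mL (half of the 25 pg/mL LLOQ).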

patients with COPD = conditions: 1200 µg once daily; cited from earlier work
[2] = tested on: patients with moderate-to-severe COPD; conditions: cited from earlier work
[3] = format: in vivo, human
Summary of the method: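 Plasma sampling on day 28 in a subset of patients at overnight sites, after both the morning and the evening inhaled doses: 1 h–0 min pre-dose, then 0–30 min, 30 min–2 h, 2–6 h and 6–11 h post-dose. Samples were assayed by HPLC–MS (LLOQ 25 pg/mL), and concentrations were log-transformed. A two-compartment model with first-order absorption was fitted in NONMEM 7 by Monte Carlo importance sampling.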

[4] = tested on: patients with moderate-to-severe COPD; experiment: Population pharmacodynamic Emax model of day 29 trough FEV1 in COPD patients; format: in vivo, human
Summary of the method: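 COPD patients (≥40 y, ≥10 pack-years) received inhaled DISKUS test compound for 4 weeks: 100, 400 or 800 μg once daily (morning) or 100, 200 or 400 μg twice daily. Day 29 trough FEV1 (Vitalograph) was the mean of the 11 and 12 h post-evening-dose readings on day 28. An Emax model on total daily dose, with both regimens pooled, was fitted in NONMEM 7 (FOCE with interaction).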

Question: With `COc1cc(NC(=O)CCN2CCC(OC(=O)Nc3ccccc3-c3ccccc3)CC2)c(Cl)cc1CNC[C@H](O)c1ccc(O)c2[nH]c(=O)ccc12` [GSK961081, batefenterol] as the compound, how does the “Relationship between maximum QTcF and individual observed Cmax” value [1] read?
Answer: No clear relationships

Question: What about the “Relationship between maximum glucose and individual observed Cmax” value [1] of the same compound?
Answer: No clear relationships

Question: And the “Relationship between maximum heart rate and individual observed Cmax” value [1]?
Answer: No clear relationships

Question: And the “Relationship between minimum potassium and individual observed Cmax” value [1]?
Answer: No clear relationships

Question: What about the “Prolongation of the QT interval” value (patients with COPD) of the same compound?
Answer: no prolongation of the QT interval

Question: What about the “Improvement in the trough FEV1” value ([2]; after 28 days of treatment) of the same compound?
Answer: 155 to 277 mL

Question: What about the “Dose response of QTc prolongation” value [2] of the same compound?
Answer: no apparent dose response

Question: What about the Onset of action [2] of the same compound?
Answer: rapid onset of action

Question: And the Tolerability [2]?
Answer: well tolerated

Question: And the “Prolongation of various QTc intervals” value ([2]; in comparison with placebo or salmeterol)?
Answer: 3 to 5 ms

Question: And the “Effect on glucose levels, potassium levels, heart rate, or blood pressure” value ([2]; safety findings of the primary publication)?
Answer: no effect

Question: And the “Increase in the trough FEV1 from 400 to 800 μg” value ([2]; total daily dose)?
Answer: only a small increase

Question: And the Vd/F ([3]; human, plasma, inhaled)?
Answer: 6.26 L

Question: What about the “Interindividual variability CL/F” value ([3]; population PK model, column head Log estimate) of the same compound?
Answer: 0.594

Question: And the “Intercept for E0 (FEV1 at zero dose)” value ([4]; Emax model of day 29 trough FEV1, 347 COPD patients)?
Answer: 0.0650 L

Question: What about the “ED50 (dose producing 50 % of the maximum effect)” value ([4]; Emax model of day 29 trough FEV1 versus total daily dose, 347 COPD patients) of the same compound?
Answer: 152 µg

Question: And the “Difference between once-daily and twice-daily dosing for day 29 trough FEV1” value ([4]; influence of dosing regimen on the PD model)?
Answer: no apparent difference
